In ChEMBL document CHEMBL3091301, “Xanthohumol modulates inflammation, oxidative stress, and angiogenesis in type 1 diabetic rat skin wound healing” (2013):
Calls of active or inactive are those of the source. The rule behind the calls is not given here.

Key:
Rattus norvegicus [1] = test: Antiangiogenic activity in streptozotocin-induced diabetic Wistar rat model assessed as decrease in microvessel density in wound region at 10 mg/L, po administered with superbock stout beer for […] prior to wounding measured on day 7 post-wounding by wound healing assay; assay type: functional, organism-based
Outline: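 Beverage given ad libitum, renewed every two days, kept in dark bottles. Vessels counted in three dorsal skin wound sections per animal and normalized to section area; each separate stained endothelial cell or cluster counted as one vessel; n = 4–6.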

Rattus norvegicus [2] = test: (§1) Antioxidant activity in streptozotocin-induced diabetic Wistar rat model assessed as reduction in hepatic protein carbonylation at 10 mg/L, po administered with superbock stout beer for 5 weeks prior to wounding measured on day 7 post-wounding by Western blotting analysis (reference value: 13.80 +/- 1.12%); assay type: functional; set-up: scale not given: the % may be the effect or the level left
Rattus norvegicus [3] = test: Antioxidant activity in streptozotocin-induced diabetic Wistar rat model assessed as decrease in H2O2 release in kidney at 10 mg/L, po administered with superbock stout beer for 5 weeks prior to wounding measured on day 7 post-wounding by fluorescence assay relative to control; assay type: functional, organism-based
Outline: (§2)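 Fresh kidney or liver cut into 3 mm3 pieces and incubated 90 min at 37 °C in oxygenated, shaken Krebs-HEPES (pH 7.4, 5 mM glucose). H2O2 released measured by Amplex Red fluorescence. Expressed as percent of healthy control; means ± SEM, n = 4–6.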

Rattus norvegicus [4] = test: Antioxidant activity in streptozotocin-induced diabetic Wistar rat model assessed as reduction in protein carbonylation in kidney at 10 mg/L, po administered with superbock stout beer for 5 weeks prior to wounding measured on day 7 post-wounding by Western blotting analysis relative to control; assay type: functional, organism-based
Rattus norvegicus [5] = test: as §1, with “3-NT” for “hepatic”, “expression in kidney” for “carbonylation”, “3.76” for “13.80”, “0.57%)” for “1.12%)”; assay type: functional; set-up: scale not given: the % may be the effect or the level left
Rattus norvegicus [6] = test: as §1, with “3-NT” for “hepatic”, “expression in liver” for “carbonylation”, “5.52” for “13.80”, “1.64%)” for “1.12%)”; assay type: functional; set-up: scale not given: the % may be the effect or the level left
Rattus norvegicus [7] = test: Antioxidant activity in streptozotocin-induced diabetic Wistar rat model assessed as […] in H2O2 release in liver at 10 mg/L, po administered with superbock stout beer for 5 weeks prior to wounding measured on day 7 post-wounding by fluorescence assay relative to control; assay type: functional, organism-based; outline: as §2
Rattus norvegicus [8] = test: Antioxidant activity in streptozotocin-induced diabetic Wistar rat model assessed as increase in reduced glutathione level in serum at 10 mg/L, po administered with superbock stout beer for 5 weeks prior to wounding measured on day 7 post-wounding by RP-HPLC analysis; assay type: functional, organism-based
Outline: (§3)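 Plasma reduced and oxidized glutathione separated and quantified by reversed-phase HPLC with a GSH/GSSG kit. Samples came from skin-injured STZ-diabetic rats after five weeks of ad libitum beverage. Expressed as percent of control; n = 4–6.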

Rattus norvegicus [9] = test: Antioxidant activity in streptozotocin-induced diabetic Wistar rat model assessed as increase in reduced/oxidized glutathione ratio in serum at 10 mg/L, po administered with superbock stout beer for 5 weeks prior to wounding measured on day 7 post-wounding by RP-HPLC analysis; assay type: functional, organism-based; outline: as §3
Rattus norvegicus [10] = test: Antiinflammatory activity in streptozotocin-induced diabetic Wistar rat model assessed as reduction in nitric oxide level in serum at 10 mg/L, po administered with superbock stout beer for 5 weeks prior to wounding measured on day 7 post-wounding by Griess method relative to control; assay type: functional, organism-based
Rattus norvegicus [11] = test: Antiinflammatory activity in streptozotocin-induced diabetic Wistar rat model assessed as reduction in N-acetylglucosaminidase level in serum at 10 mg/L, po administered with superbock stout beer for 5 weeks prior to wounding measured on day 7 post-wounding relative to control; assay type: functional, organism-based
Rattus norvegicus [12] = test: Antiinflammatory activity in streptozotocin-induced diabetic Wistar rat model assessed as reduction in IL1beta level in serum at 10 mg/L, po administered with superbock stout beer for 5 weeks prior to wounding measured on day 7 post-wounding by ELISA (reference value: 20.94 +/- 2.17 pg/mL); assay type: functional
Rattus norvegicus [13] = test: Antiangiogenic activity in streptozotocin-induced diabetic Wistar rat model assessed as reduction in VEGF-A level in plasma at 10 mg/L, po administered with superbock stout beer for 5 weeks prior to wounding measured on day 7 post-wounding by ELISA; assay type: functional, organism-based
Outline: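 STZ-diabetic male Wistar rats (50 mg/kg i.p.; glucose >250 mg/dL) drinking the beverage ad libitum for five weeks, with skin injury. Plasma VEGF-A measured by rat VEGF Quantikine ELISA per kit instructions; means ± SEM, n = 4–6; ANOVA with Bonferroni.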

- Activity (Rattus norvegicus [11]): Active
Compound: COc1cc(O)c(CC=C(C)C)c(O)c1C(=O)/C=C/c1ccc(O)cc1 [XANTHOHUMOL]
- Activity (Rattus norvegicus [1]): Active
- Activity (Rattus norvegicus [2]): 4.67%
- Activity (Rattus norvegicus [3]): Active
- Activity (Rattus norvegicus [4]): Active
- Activity (Rattus norvegicus [5]): 1.99%
- Activity (Rattus norvegicus [6]): 1.38%
- Activity (Rattus norvegicus [7]): Active
- Activity (Rattus norvegicus [8]): Active
- Activity (Rattus norvegicus [9]): Active
- Activity (Rattus norvegicus [10]): Active
- Activity (Rattus norvegicus [12]): 13.36 pg/mL
- Activity (Rattus norvegicus [13]): Active
